# From ChEMBL document CHEMBL1152746, “Inhibitors of adenosine consuming parasites through polymer-assisted solution phase synthesis of lipophilic 5'-amido-5'-deoxyadenosine derivatives” (Bioorg Med Chem, 2009)
# Test system: Plasmodium falciparum
# Assay: Antiplasmodial activity against Plasmodium falciparum K1 as [3H]hypoxanthine uptake
# Assay type: functional, organism-based
# Conditions: K1, 72 h
# Method in brief: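 Erythrocytic stages of chloroquine- and pyrimethamine-resistant K1 strain grown in washed human A+ red cells, 2.5% hematocrit, 0.3% parasitemia. Medium was hypoxanthine-free RPMI 1640 with HEPES, NaHCO3, neomycin and AlbuMAX. DMSO stocks (10 mg/mL) tested as serial doubling dilutions for 48 h at 37 °C under 4% CO2, 3% O2, 93% N2. [3H]hypoxanthine then added for 24 h, cells harvested onto filters, scintillation counted.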
row,Compound,IC50
1,O=C(CCCOc1ccccc1)NC[C@H]1O[C@@H](n2cnc3c(NCc4ccc(Oc5ccccc5)cc4)ncnc32)[C@H](O)[C@@H]1O,2800 nM
2,O=C(Cc1cccc2ccccc12)NC[C@H]1O[C@@H](n2cnc3c(NCc4ccc(Oc5ccccc5)cc4)ncnc32)[C@H](O)[C@@H]1O,300 nM
3,O=C(NC[C@H]1O[C@@H](n2cnc3c(NCc4ccc(Oc5ccccc5)cc4)ncnc32)[C@H](O)[C@@H]1O)c1ccc(Oc2ccccc2)cc1,3300 nM
4,O=C(NC[C@H]1O[C@@H](n2cnc3c(NCc4ccc(Oc5ccccc5)cc4)ncnc32)[C@H](O)[C@@H]1O)c1cc(Cl)cc(Cl)c1,3500 nM
5,O=C(NC[C@H]1O[C@@H](n2cnc3c(NCc4ccc(Oc5ccccc5)cc4)ncnc32)[C@H](O)[C@@H]1O)c1ccc2c(c1)[nH]c(=O)n2Cc1ccccn1,2100 nM
6,COc1cccc(CC(=O)NC[C@H]2O[C@@H](n3cnc4c(NCc5ccc(Oc6ccccc6)cc5)ncnc43)[C@H](O)[C@@H]2O)c1,3400 nM
7,O=C(NC[C@H]1O[C@@H](n2cnc3c(NCc4ccc(Oc5ccccc5)cc4)ncnc32)[C@H](O)[C@@H]1O)c1ccc2c(c1)[nH]c(=O)n2COc1ccccc1,3300 nM
8,O=C(CCCc1c[nH]c2ccccc12)NC[C@H]1O[C@@H](n2cnc3c(NCc4ccc(Oc5ccccc5)cc4)ncnc32)[C@H](O)[C@@H]1O,> 8500 nM
9,CC(C)=CC(=O)NC[C@H]1O[C@@H](n2cnc3c(NCc4ccc(Oc5ccccc5)cc4)ncnc32)[C@H](O)[C@@H]1O,4300 nM
10,CC(C)CCC(=O)NC[C@H]1O[C@@H](n2cnc3c(NCc4ccc(Oc5ccccc5)cc4)ncnc32)[C@H](O)[C@@H]1O,4600 nM
11,O=C(NC[C@H]1O[C@@H](n2cnc3c(NCc4ccc(Oc5ccccc5)cc4)ncnc32)[C@H](O)[C@@H]1O)c1ccc2c(c1)ncn2Cc1ccccn1,4000 nM
12,COCCCn1c(=O)[nH]c2cc(C(=O)NC[C@H]3O[C@@H](n4cnc5c(NCc6ccc(Oc7ccccc7)cc6)ncnc54)[C@H](O)[C@@H]3O)ccc21,900 nM
13,C=CCn1cnc2cc(C(=O)NC[C@H]3O[C@@H](n4cnc5c(NCc6ccc(Oc7ccccc7)cc6)ncnc54)[C@H](O)[C@@H]3O)ccc21,2700 nM
14,O=C(CCCc1ccccc1)NC[C@H]1O[C@@H](n2cnc3c(NCc4ccc(Oc5ccccc5)cc4)ncnc32)[C@H](O)[C@@H]1O,2600 nM
15,O=C(Cc1cccc(Cl)c1)NC[C@H]1O[C@@H](n2cnc3c(NCc4ccc(Oc5ccccc5)cc4)ncnc32)[C@H](O)[C@@H]1O,3100 nM
16,O=C(NC[C@H]1O[C@@H](n2cnc3c(NCc4ccc(Oc5ccccc5)cc4)ncnc32)[C@H](O)[C@@H]1O)c1ccc2c(c1)ncn2Cc1cccc2ccccc12,2200 nM
17,CCCCCn1cnc2cc(C(=O)NC[C@H]3O[C@@H](n4cnc5c(NCc6ccc(Oc7ccccc7)cc6)ncnc54)[C@H](O)[C@@H]3O)ccc21,1500 nM
18,CCCCn1c(=O)[nH]c2cc(C(=O)NC[C@H]3O[C@@H](n4cnc5c(NCc6ccc(Oc7ccccc7)cc6)ncnc54)[C@H](O)[C@@H]3O)ccc21,3100 nM
19,COCCCn1cnc2cc(C(=O)NC[C@H]3O[C@@H](n4cnc5c(NCc6ccc(Oc7ccccc7)cc6)ncnc54)[C@H](O)[C@@H]3O)ccc21,2600 nM
20,O=C(NC[C@H]1O[C@@H](n2cnc3c(NCc4ccc(Oc5ccccc5)cc4)ncnc32)[C@H](O)[C@@H]1O)c1ccc2c(c1)[nH]c(=O)n2CCC1=CCCCC1,2900 nM
21,CCN(CC)CCCC(C)Nc1ccnc2cc(Cl)ccc12 (stereo unspecified) [CHLOROQUINE],900 nM
